Screening data as filed in PubChem BioAssay.
Rows were chosen to be rich in hits. Some 3.5% of all compounds tested hit in one or more screens of this group.
RGS4 block – RGS4 inhibitors, primary screen, cell-based, HEK293 M3R inducible RGS4, calcium flux | Fluo-4 calcium flux; stronger effect = higher value; triggered by carbachol at its EC20 | Regulator of G-protein signaling 4 (Homo sapiens), P49798 | B-score at 10 µM | 310,000 compounds, 0.45% hits;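 active = B-score, a plate-corrected calcium signal, over three deviations above library mean, with baseline fluorescence within five deviations of library mean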;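 note: RGS4 expression induced by doxycycline in cells with stable M3 receptor; B-score is computed from the integrated fluorescence ratio over baseline after carbachol; higher B-score means a larger calcium signal and so more RGS4 inhibition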
Target sequence (P49798 whole entry, looked up): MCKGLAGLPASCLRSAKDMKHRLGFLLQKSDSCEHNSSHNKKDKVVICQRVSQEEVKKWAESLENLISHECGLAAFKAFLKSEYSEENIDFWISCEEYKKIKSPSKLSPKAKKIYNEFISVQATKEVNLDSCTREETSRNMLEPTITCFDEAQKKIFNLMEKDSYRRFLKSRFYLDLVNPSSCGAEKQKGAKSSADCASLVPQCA
MrgX1 allo act – positive allosteric modulators of MrgX1, primary screen, HEK293 cells, Fluo-4 calcium flux; Mas-related G-protein coupled receptor member X1 (Homo sapiens), Q96LB2; FDSS; stronger effect = higher value; B-score at 10 µM; 310,000 compounds, 0.63% hits; AID 588675, 2011;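 active = plate-corrected calcium response at least 3 library SD above typical, normal starting fluorescence, not activating the receptor alone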;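 note: compound read alongside a low EC10 to EC30 dose of BAM8-22 agonist; peak minus trough fluorescence over baseline measured at the second addition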
Target sequence (Q96LB2 whole entry, looked up): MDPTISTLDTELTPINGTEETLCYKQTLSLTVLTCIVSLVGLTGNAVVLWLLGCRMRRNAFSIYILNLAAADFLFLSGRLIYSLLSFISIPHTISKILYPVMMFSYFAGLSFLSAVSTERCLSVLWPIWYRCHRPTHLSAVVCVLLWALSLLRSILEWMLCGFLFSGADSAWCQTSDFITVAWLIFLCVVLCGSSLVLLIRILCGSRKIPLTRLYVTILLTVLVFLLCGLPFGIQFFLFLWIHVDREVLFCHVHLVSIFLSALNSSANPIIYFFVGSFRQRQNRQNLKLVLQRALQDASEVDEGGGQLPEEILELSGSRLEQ
MrgX1 agonist – agonists of human MrgX1 receptor, primary screen, HEK293 cells, Fluo-4 calcium flux; Mas-related G-protein coupled receptor member X1 (Homo sapiens), Q96LB2; Fluo-4 calcium fluorescence, agonist mode; stronger effect = higher value; B-score at 10 µM; 310,000 compounds, 0.44% hits;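 active = calcium response B-score plate-corrected fluorescence ratio at least 3 library SD, with starting fluorescence B-score inside 5 SD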
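Material: HEK293 cells stably expressing human MrgX1 receptor | Quantity: 15,000 cells per well | Times: Cells plated overnight, dye loaded 0.5 h 37 °C, 0.5 h room temperature | Measured by: Kinetic Fluo-4 NW fluorescence of intracellular calcium | Control set: Positive and negative controls per plate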
MrgX1 antagonist – antagonists of human MrgX1 receptor, primary screen, HEK293 cells, Fluo-4 calcium flux. Mas-related G-protein coupled receptor member X1 (Homo sapiens), Q96LB2. AID 588676, 2011. BAM8-22 antagonism; stronger effect = lower value. B-score at 10 µM. 310,000 compounds, 1.3% hits;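 active = calcium-response B-score plate-corrected more than 3 library SD below zero, starting fluorescence within 5 deviations, no agonist response on first addition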;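 note: peak minus trough fluorescence over baseline after final BAM8-22 challenge near maximal dose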
RGS4 act – RGS4 potentiators or activators, primary screen, cell-based, HEK293 M3R inducible RGS4, calcium flux. carbachol calcium flux Fluo4; stronger effect = lower value. B-score at 10 µM. 310,000 compounds, 0.92% hits. AID 463111, 2010;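 active = B-score of the integrated calcium signal more than 4 SD below the library mean, with starting fluorescence not abnormally high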;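 note: negative B-score means reduced calcium response which marks RGS4 activation or potentiation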
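Also added: carbachol at ECmax as muscarinic agonist stimulus; Assay system: HEK293 cells with stable M3R and inducible RGS4; Timing: overnight RGS4 induction, 30 min dye load 37 °C, 20 min compound RT; Measured by: Fluo4-AM (2 µM) calcium-flux fluorescence, kinetic read.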
Active calls of the source: *.

Results for CCOc1ccc(NS(=O)(=O)c2ccc(C(=O)NCC(c3cccs3)N3CCOCC3)cc2)cc1 (stereo unspecified) ?
RGS4 block: inactive; MrgX1 allo act: inactive; MrgX1 agonist: inactive; MrgX1 antagonist: -6.54*; RGS4 act: inactive

How did O=C(CSc1ccccc1)N1CCCC(N2CCN(c3cccc(Cl)c3)CC2)C1 (stereo unspecified) do in these assays?
RGS4 block: inactive; MrgX1 allo act: inactive; MrgX1 agonist: inactive; MrgX1 antagonist: inactive; RGS4 act: inactive

What do the screens show for `Cc1ccccc1Oc1ccc(NC(=O)C2CC=CCC2C(=O)O)cc1` (stereo unspecified)?
RGS4 block: inactive; MrgX1 allo act: inactive; MrgX1 agonist: inactive; MrgX1 antagonist: inactive; RGS4 act: inactive

What do the screens show for `COc1ccc(C(=O)COC(=O)CN2C(=O)c3ccccc3C2=O)c(OC)c1`?
RGS4 block: inactive; MrgX1 allo act: inactive; MrgX1 agonist: inactive; MrgX1 antagonist: inactive; RGS4 act: inactive

How did Cc1ccc(N=C2C(=O)Nc3ccccc32)cc1 do in these assays?
RGS4 block: inactive; MrgX1 allo act: inactive; MrgX1 agonist: 42.3*; MrgX1 antagonist: inactive; RGS4 act: inactive

Results for Cc1ccc(-c2nc3sc4c(c3c(=O)n2N)CCCC4)cc1 ?
RGS4 block: inactive; MrgX1 allo act: 13.4*; MrgX1 agonist: inactive; MrgX1 antagonist: inactive; RGS4 act: inactive

What do the screens show for `CCNC(=S)N(Cc1cc2cc(C)c(C)cc2[nH]c1=O)C1CCCC1`?
RGS4 block: inactive; MrgX1 allo act: inactive; MrgX1 agonist: inactive; MrgX1 antagonist: inactive; RGS4 act: inactive

How did O=C(/C=C/c1ccc(N2CCC(c3ccccc3)=N2)cc1)c1ccccc1 do in these assays?
RGS4 block: inactive; MrgX1 allo act: inactive; MrgX1 agonist: inactive; MrgX1 antagonist: inactive; RGS4 act: -7.94*

What do the screens show for `CCOc1cccc2sc(N(CCCN(C)C)C(=O)c3ccc(S(=O)(=O)N(CC)Cc4ccccc4)cc3)nc12`?
RGS4 block: inactive; MrgX1 allo act: inactive; MrgX1 agonist: inactive; MrgX1 antagonist: inactive; RGS4 act: -7.66*

Results for O=C1CC(c2ccccc2)CC(O)=C1C=NCc1ccc(Cl)c(Cl)c1 (stereo unspecified) ?
RGS4 block: inactive; MrgX1 allo act: inactive; MrgX1 agonist: inactive; MrgX1 antagonist: inactive; RGS4 act: inactive

Results for COc1ccc(C(=O)C2CCCN(Cc3c(O)cccc3OC)C2)cc1OC (stereo unspecified) ?
RGS4 block: inactive; MrgX1 allo act: inactive; MrgX1 agonist: inactive; MrgX1 antagonist: inactive; RGS4 act: inactive

Results for Cc1ccc(Cl)cc1NS(=O)(=O)N1CCOCC1 ?
RGS4 block: inactive; MrgX1 allo act: inactive; MrgX1 agonist: inactive; MrgX1 antagonist: inactive; RGS4 act: inactive

How did COc1cccc(/C=C/C(=O)c2ccc(NC3=NCCCS3)cc2)c1 do in these assays?
RGS4 block: inactive; MrgX1 allo act: inactive; MrgX1 agonist: 44.9*; MrgX1 antagonist: inactive; RGS4 act: inactive

Results for O=[N+]([O-])c1cccc(S(=O)(=O)Nc2ccc(-c3ccc(N4CCOCC4)nn3)cc2)c1 ?
RGS4 block: inactive; MrgX1 allo act: 7.78*; MrgX1 agonist: inactive; MrgX1 antagonist: inactive; RGS4 act: inactive

What do the screens show for `COc1cc(CNCCSc2nnnn2C)cc(Br)c1OCc1ccccc1F`?
RGS4 block: inactive; MrgX1 allo act: inactive; MrgX1 agonist: inactive; MrgX1 antagonist: inactive; RGS4 act: inactive

Results for COCCCNC(=O)Cc1c(C)c2c(cc(C)c3c(C(C)(C)C)coc32)oc1=O ?
RGS4 block: inactive; MrgX1 allo act: inactive; MrgX1 agonist: inactive; MrgX1 antagonist: inactive; RGS4 act: inactive

Results for COc1ccc2nc(N)sc2c1 ?
RGS4 block: inactive; MrgX1 allo act: inactive; MrgX1 agonist: inactive; MrgX1 antagonist: inactive; RGS4 act: inactive

How did Cc1cc(=O)[nH]c(N/N=C/c2ccc(C)o2)n1 do in these assays?
RGS4 block: inactive; MrgX1 allo act: inactive; MrgX1 agonist: inactive; MrgX1 antagonist: -6.56*; RGS4 act: inactive

Results for CCOc1cc(/C=C2/NC(=O)N(CC(=O)Nc3cccc(C)c3)C2=O)ccc1O ?
RGS4 block: inactive; MrgX1 allo act: inactive; MrgX1 agonist: inactive; MrgX1 antagonist: inactive; RGS4 act: inactive

How did CC(=O)Cc1nsc(NC(=O)c2ccc(-c3ccc(Cl)cc3Cl)o2)n1 do in these assays?
RGS4 block: inactive; MrgX1 allo act: inactive; MrgX1 agonist: inactive; MrgX1 antagonist: inactive; RGS4 act: inactive

Results for N=c1n(Cc2ccccc2)c2ccccc2n1CC(O)COc1ccc(Cl)cc1Cl (stereo unspecified) ?
RGS4 block: inactive; RGS4 act: -8.96*

How did COc1ccc(OCC(=O)N2CCN(C(=O)COc3ccc(Br)cc3)CC2)cc1 do in these assays?
RGS4 block: inactive; MrgX1 allo act: inactive; MrgX1 agonist: inactive; MrgX1 antagonist: -4.82*; RGS4 act: inactive

How did Cc1cc2oc(=O)cc(CN3CCCCC3)c2cc1C(C)C do in these assays?
RGS4 block: inactive; MrgX1 allo act: inactive; MrgX1 agonist: 50.9*; MrgX1 antagonist: inactive; RGS4 act: inactive

Results for CCc1ccc(CNc2ccc3c(c2)ncn3C(C)(C)C)cc1 ?
RGS4 block: inactive; MrgX1 allo act: inactive; MrgX1 agonist: inactive; MrgX1 antagonist: inactive; RGS4 act: inactive

Results for CCN1CCc2c(sc(NC(=O)c3ccc(S(=O)(=O)N(C)c4ccccc4)cc3)c2C(=O)NC)C1 ?
RGS4 block: inactive; MrgX1 allo act: inactive; MrgX1 agonist: 59.1*; MrgX1 antagonist: inactive; RGS4 act: -7.47*

What do the screens show for `Cc1ccc(-n2c(SCC(=O)NCc3ccco3)nc3c(sc4ccccc43)c2=O)cc1`?
RGS4 block: inactive; MrgX1 allo act: inactive; MrgX1 agonist: inactive; MrgX1 antagonist: inactive; RGS4 act: inactive

What do the screens show for `CCc1ccc2nc3sc(C(=O)N4CCc5ccccc54)c(N)c3cc2c1`?
RGS4 block: inactive; MrgX1 allo act: inactive; MrgX1 agonist: inactive; MrgX1 antagonist: -7.66*; RGS4 act: inactive
